Results reported in ChEMBL document CHEMBL3352067, “1,8-Naphthyridines IX. Potent anti-inflammatory and/or analgesic activity of a new group of substituted 5-amino[1,2,4]triazolo[4,3-a][1,8]naphthyridine-6-carboxamides, of some their Mannich base derivatives and of one novel substituted …” (Eur J Med Chem, 2014).
The source made the active and inactive calls. The rule behind the calls is not given here.

Key:
Rattus norvegicus [1] = experiment: Antiinflammatory activity in Wistar rat assessed as inhibition of carrageenan-induced paw oedema at 100 mg/kg, po administered 1 hr prior to carrageenan challenge; assay type: functional
Procedure, shortened: (§1)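 Wistar rats (250–300 g, either sex), fasted overnight, dosed by oral gavage with compound suspended in 0.5% methylcellulose; controls got vehicle. Groups of 8–10. 1 h later 0.1 mL 1% carrageenan injected subcutaneously into hind paw plantar surface; paw volume measured by plethysmometer immediately and 3 h later. Inhibition calculated from swelling difference versus controls (control = 100).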

Rattus norvegicus [2] = experiment: Antiinflammatory activity in Wistar rat assessed as inhibition of carrageenan-induced paw oedema at 25 mg/kg, po administered 1 hr prior to carrageenan challenge; assay type: functional; procedure, shortened: as §1
Rattus norvegicus [3] = experiment: Antiinflammatory activity in Wistar rat assessed as inhibition of carrageenan-induced paw oedema at 50 mg/kg, po administered 1 hr prior to carrageenan challenge; assay type: functional; procedure, shortened: as §1
Mus musculus [4] = experiment: Antinociceptive activity in Swiss mouse assessed as inhibition of acetic acid-induced writhing at 100 mg/kg, po administered 1 hr prior to acetic acid challenge measured for 30 mins; assay type: functional
Procedure, shortened: (§2)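 Swiss mice (25–35 g, either sex), fasted overnight, given compound orally in 0.5% methylcellulose; controls received vehicle; groups of 8–10. Writhes, scored as complete extension of either hind limb, counted over 30 min after injection of the noxious agent. Percent inhibition derived from the difference in writhing between treated and control groups.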

Rattus norvegicus [5] = experiment: Acute gastrolesivity in Wistar rat assessed as stomach lesions at 10 mg/kg, po measured after 5 hrs; assay type: toxicity, organism-based; parameters: dose 10 mg/kg, route oral; conditions: in vivo
Procedure, shortened: (§3)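 Wistar rats (250-300 g, either sex), fasted overnight, dosed by oral gavage in 0.5% methylcellulose (1 mL 100 g^-1); groups of 8-10. Stomachs excised 5 h post-dose, fixed with 2% formalin, opened along greater curvature, examined by stereomicroscope by blinded observer. Read-out: number of rats with gastric damage over number treated.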

Mus musculus [6] = experiment: Antinociceptive activity in Swiss mouse assessed as inhibition of acetic acid-induced writhing at 50 mg/kg, po administered 1 hr prior to acetic acid challenge measured for 30 mins; assay type: functional; procedure, shortened: as §2
Rattus norvegicus [7] = experiment: Antiinflammatory activity in Wistar rat assessed as inhibition of carrageenan-induced paw oedema at 12.5 mg/kg, po administered 1 hr prior to carrageenan challenge; assay type: functional; procedure, shortened: as §1
Mus musculus [8] = experiment: Antinociceptive activity in Swiss mouse assessed as inhibition of acetic acid-induced writhing at 25 mg/kg, po administered 1 hr prior to acetic acid challenge measured for 30 mins; assay type: functional; procedure, shortened: as §2
Rattus norvegicus [9] = experiment: Antiinflammatory activity in Wistar rat assessed as inhibition of carrageenan-induced paw oedema at 6.25 mg/kg, po administered 1 hr prior to carrageenan challenge; assay type: functional; procedure, shortened: as §1
Mus musculus [10] = experiment: Sedative activity in Swiss mouse assessed as inhibition of spontaneous locomotor activity at 100 mg/kg, po measured for 30 mins by open-field test; assay type: organism-based; parameters: dose 100 mg/kg, route oral; conditions: in vivo, 0.5 h
Procedure, shortened: (§4)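 Swiss mice (25-35 g, either sex), fasted overnight, given compound orally by gavage suspended in 0.5% methylcellulose; vehicle controls; groups of 8-10. Spontaneous locomotor activity recorded by videocamera with video-tracking as distance (m) travelled in 30 min; Student's t-test vs controls.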

J774 = experiment: Antiinflammatory activity in mouse J774 cells assessed as inhibition of LPS-induced NO production at 100 uM after 6 hrs by Griess assay; assay type: functional, cell-based
Procedure, shortened: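 J774 murine macrophages grown in DMEM with 10% FBS and 2 mM glutamine at 37 °C, 5% CO2. Cells plated at 2.5 × 10⁵/mL, left to adhere overnight, and the medium refreshed. Compound added together with LPS. Supernatants taken after 6 h; nitrite measured with Griess reagent (10 min) as absorbance at 540 nm, with fresh medium as blank.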

Rattus norvegicus [11] = experiment: Antiinflammatory activity in Wistar rat assessed as inhibition of carrageenan-induced paw oedema at 0.8 mg/kg, po administered 1 hr prior to carrageenan challenge; assay type: functional; procedure, shortened: as §1
[12] = Antiplatelet activity in guinea pig platelet rich plasma assessed as inhibition of ADP-induced aggregation by aggregometry; assay type: functional, cell-free; conditions: Cavia porcellus
Procedure, shortened: (§5)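 Guinea pig blood drawn by cardiac puncture into 3.8% citrate (1:9). PRP obtained by spinning at 180 g for 15 min, PPP at 2000 g for 10 min. PRP preincubated 5 min at 37 °C with compound or DMSO (≤0.5% final), then aggregation triggered by U46619, ADP or arachidonic acid. Born turbidimetry at 37 °C with stirring; percent inhibition versus control; tested within 3 h.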

Rattus norvegicus [13] = experiment: Acute gastrolesivity in Wistar rat assessed as stomach lesions at 100 mg/kg, po measured after 5 hrs; assay type: toxicity, organism-based; parameters: dose 100 mg/kg, route oral; conditions: in vivo; procedure, shortened: as §3
Rattus norvegicus [14] = experiment: Antiinflammatory activity in Wistar rat assessed as inhibition of carrageenan-induced paw oedema at 1.6 mg/kg, po administered 1 hr prior to carrageenan challenge; assay type: functional; procedure, shortened: as §1
[15] = Antiplatelet activity in guinea pig platelet rich plasma assessed as inhibition of arachidonic acid-induced aggregation by aggregometry; assay type: functional, cell-free; conditions: Cavia porcellus; procedure, shortened: as §5
Rattus norvegicus [16] = experiment: Antiinflammatory activity in Wistar rat assessed as inhibition of carrageenan-induced paw oedema at 3.12 mg/kg, po administered 1 hr prior to carrageenan challenge; assay type: functional; procedure, shortened: as §1
[17] = Antiplatelet activity in guinea pig platelet rich plasma assessed as inhibition of U46619-induced aggregation by aggregometry; assay type: functional, cell-free; conditions: Cavia porcellus; procedure, shortened: as §5
Mus musculus [18] = experiment: Sedative activity in Swiss mouse assessed as inhibition of spontaneous locomotor activity at 50 mg/kg, po measured for 30 mins by open-field test; assay type: organism-based; parameters: dose 50 mg/kg, route oral; conditions: in vivo, 0.5 h; procedure, shortened: as §4
Mus musculus [19] = experiment: Antinociceptive activity in Swiss mouse assessed as inhibition of acetic acid-induced writhing at 12.5 mg/kg, po administered 1 hr prior to acetic acid challenge measured for 30 mins; assay type: functional; procedure, shortened: as §2
Mus musculus [20] = experiment: Antinociceptive activity in Swiss mouse assessed as inhibition of acetic acid-induced writhing at 6.25 mg/kg, po administered 1 hr prior to acetic acid challenge measured for 30 mins; assay type: functional; procedure, shortened: as §2
Mus musculus [21] = experiment: Sedative activity in Swiss mouse assessed as inhibition of spontaneous locomotor activity at 12.5 mg/kg, po measured for 30 mins by open-field test; assay type: organism-based; parameters: dose 12.5 mg/kg, route oral; conditions: in vivo, 0.5 h; procedure, shortened: as §4
Mus musculus [22] = experiment: Sedative activity in Swiss mouse assessed as inhibition of spontaneous locomotor activity at 25 mg/kg, po measured for 30 mins by open-field test; assay type: organism-based; parameters: dose 25 mg/kg, route oral; conditions: in vivo, 0.5 h; procedure, shortened: as §4

SMILES | inhibition in vivo at 100 mg/kg (Rattus norvegicus [1]) | inhibition in vivo at 25 mg/kg (Rattus norvegicus [2]) | inhibition in vivo at 50 mg/kg (Rattus norvegicus [3]) | inhibition in vivo at 100 mg/kg (Mus musculus [4]) | inhibition in vivo at 50 mg/kg (Mus musculus [6]) | inhibition in vivo at 25 mg/kg (Mus musculus [8]) | Activity (Mus musculus [10]) | other results
CC(C)NC(=O)c1c(NC(C)C)c2cccnc2n2c(C(C)C)nnc12 | 34% | 9% | 33% | 0% | – | – | – | –
COc1ccc2c(c1)c(CC(=O)O)c(C)n2C(=O)c1ccc(Cl)cc1 [INDOMETHACIN] | – | – | – | – | – | – | – | Activity (Rattus norvegicus [5]): Toxic
CCNC(=O)c1c(NC(CC)CC)c2cccnc2n2c(C(C)C)nnc12 | 60% | 30% | 35% | 34% | 41% | 0% | – | inhibition in vivo at 12.5 mg/kg (Rattus norvegicus [7]): 12%
CCCNC(=O)c1c(NC(C)C)c2cccnc2n2c(C(C)C)nnc12 | 72% | 70% | 63% | 0% | 0% | – | – | inhibition in vivo at 6.25 mg/kg (Rattus norvegicus [9]): 19%; inhibition in vivo at 12.5 mg/kg (Rattus norvegicus [7]): 44%
CCNC(=O)c1c(NC(C)C)c2cccnc2n2c(C(C)C)nnc12 | 80% | 57% | 72% | 66% | 64% | 15% | Toxic | inhibition in vivo at 6.25 mg/kg (Rattus norvegicus [9]): 40%; inhibition (J774): inactive; inhibition in vivo at 12.5 mg/kg (Rattus norvegicus [7]): 54%; inhibition in vivo at 0.8 mg/kg (Rattus norvegicus [11]): 0%; IC50 [12]: 281 µM; Activity (Rattus norvegicus [13]): Non-toxic; inhibition in vivo at 1.6 mg/kg (Rattus norvegicus [14]): 31%; IC50 [15]: 24 µM; inhibition in vivo at 3.12 mg/kg (Rattus norvegicus [16]): 31%; IC50 [17]: 89 µM
CCN(CC)C(=O)c1c(NC(C)C)c2cccnc2n2c(CN3CCOCC3)nnc12 | 0% | – | – | 0% | – | – | – | –
CCN(CC)C(=O)c1c(NCC(C)C)c2cccnc2n2c(=O)cc(C)nc12 | 15% | – | – | 71% | 54% | 0% | – | –
CCN(CC)C(=O)c1c(N2CCN(C)CC2)c2cccnc2n2c(CN3CCN(C)CC3)nnc12 | 0% | – | – | 0% | – | – | – | –
CCc1nnc2c(C(=O)N(CC)CC)c(N3CCN(C)CC3)c3cccnc3n12 | 39% | 22% | 29% | 95% | 81% | 10% | Toxic | Activity (Mus musculus [18]): Toxic
CCN(CC)C(=O)c1c(N2CCN(C)CC2)c2cccnc2n2c(CN3CCOCC3)nnc12 | 8% | – | – | 37% | – | – | – | –
CC(=O)Oc1ccccc1C(=O)O [ASPIRIN] | – | – | – | – | – | – | – | IC50 [12]: > 500 µM; IC50 [15]: 45 µM; IC50 [17]: > 500 µM
CNC(=O)c1c(NC(C)C)c2cccnc2n2c(C(C)C)nnc12 | 50% | – | 3% | 67% | 11% | – | Toxic | –
CCN1CCN(c2c(C(=O)N(CC)CC)c3nnc(C(C)C)n3c3ncccc23)CC1 | 31% | 36% | 35% | 100% | 74% | 72% | Toxic | inhibition in vivo at 6.25 mg/kg (Rattus norvegicus [9]): 8%; inhibition in vivo at 12.5 mg/kg (Mus musculus [19]): 50%; inhibition in vivo at 12.5 mg/kg (Rattus norvegicus [7]): 31%; inhibition in vivo at 6.25 mg/kg (Mus musculus [20]): 0%; Activity (Mus musculus [21]): Toxic; Activity (Mus musculus [22]): Toxic; Activity (Mus musculus [18]): Toxic
CCN(CC)C(=O)c1c(NC(C)C)c2cccnc2n2c(CN3CCN(C)CC3)nnc12 | 13% | – | – | 0% | – | – | – | –
CCN(CC)C(=O)c1c(N2CCN(CCO)CC2)c2cccnc2n2c(C(C)C)nnc12 | 0% | – | – | 85% | 96% | 48% | Toxic | inhibition in vivo at 12.5 mg/kg (Mus musculus [19]): 13%; Activity (Mus musculus [22]): Toxic; Activity (Mus musculus [18]): Toxic
